Results on one molecule are retold here after ChEMBL document CHEMBL5214983, “New Dual P-Glycoprotein (P-gp) and Human Carbonic Anhydrase XII (hCA XII) Inhibitors as Multidrug Resistance (MDR) Reversers in Cancer Cells” (J Med Chem, 2022).

The nature of series [1]: Stability in PBS measured by LC-MS/MS analysis. The class given is physicochemical. Conditions: buffer; call rule not given here. In outline:
(§1)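 Analyte at 1 μM in PBS or in pooled human plasma, incubated at 37 °C for 0, 30, 60 and 120 min, in triplicate. Internal standard verapamil added, mixture centrifuged, supernatant dried and redissolved. Analyte quantified by LC-MS/MS. Half-life taken from the slope of ln(concentration) versus time. Ketoprofen ethyl ester served as plasma activity reference.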

Series [2] is described as follows: Stability in human plasma assessed as half-life measured by LC-MS/MS analysis. The series is classed as ADME, cell-free. A digest of the protocol: as §1
Series [3] deals with T1, ATP-dependent translocase ABCB1 (Homo sapiens, UniProt P08183). As to the kind of experiment: Inhibition of P-gp in doxorubicin-resistant human HT-29 cells overexpressing P-gp assessed as increase in doxorubicin retention 1 uM in presence of 5 uM doxorubicin measured after 24 hrs by spectrophotometric method. The series is classed as cell-based. Conditions: ht-29, 24 h. In outline: (§2)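 Resistant cells (wild-type, P-gp KO or hCA XII KO; KO lines selected with 1 μg/mL puromycin) exposed to 5 μM doxorubicin alone or with test compound at 1 or 3 μM. Cells washed, trypsinized and extracted in ethanol/0.3 N HCl. Doxorubicin fluorescence read at ex 475/em 553 nm and converted to nmol/mg cell protein with a calibration curve. Mean ± SD, n = 3.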

The target in series [4] is T1, ATP-dependent translocase ABCB1. The experiment in a line: Inhibition of P-gp in doxorubicin-resistant human A549 cells overexpressing P-gp assessed as increase in doxorubicin retention 1 uM in presence of 5 uM doxorubicin measured after 24 hrs by spectrophotometric method. The series is classed as cell-based. To be noted: a549, 24 h. A digest of the protocol: as §2

Series [5] has the same target. As to the kind of experiment: Inhibition of P-gp in doxorubicin-resistant human HT-29 cells overexpressing P-gp assessed as increase in doxorubicin retention 3 uM in presence of 5 uM doxorubicin measured after 24 hrs by spectrophotometric method. The series is classed as cell-based. To be noted: ht-29, 24 h. A digest of the protocol:
as §2

Series [6] has the same target. The experiment in a line: Inhibition of P-gp in doxorubicin-resistant human A549 cells overexpressing P-gp assessed as increase in doxorubicin retention 3 uM in presence of 5 uM doxorubicin measured after 24 hrs by spectrophotometric method. The series is classed as cell-based. To be noted: a549, 24 h. In outline:
as §2

For series [7] the target is unchanged. The experiment in a line: Inhibition of P-gp in human HT-29 cells overexpressing P-gp assessed as Vmax at 1 uM in presence of 0 to 100 uM doxorubicin […]. The series is classed as cell-based. To be noted: ht-29, 1 µM. In outline:
(§3)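 Cells incubated 20 min with 0–100 μM doxorubicin, alone or with compound at 1 or 3 μM. A parallel set was left a further 10 min at 37 °C, then intracellular drug measured. Doxorubicin extruded (nmol/min/mg protein) plotted against initial concentration and fitted to Michaelis–Menten to give Vmax and Km. Mean ± SD.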

Series [8] has the same target. The experiment in a line: Inhibition of P-gp in human HT-29 cells overexpressing P-gp assessed as Vmax at 3 uM in presence of 0 to 100 uM doxorubicin […]. The class given is cell-based. Conditions: ht-29, 3 µM. In outline: as §3
Series [9] shares this target. The experiment in a line: Inhibition of P-gp in doxorubicin-resistant human HT-29 cells overexpressing P-gp assessed as Vmax at 1 uM in presence of 0 to 100 uM doxorubicin […]. The series is classed as cell-based. Conditions: ht-29, 1 µM. In outline: as §3
For series [10] the target is unchanged. The experiment in a line: Inhibition of P-gp in doxorubicin-resistant human HT-29 cells overexpressing P-gp assessed as Vmax at 3 uM in presence of 0 to 100 uM doxorubicin […]. The series is classed as cell-based. To be noted: ht-29, 3 µM. In outline: as §3
For series [11] the target is unchanged. The experiment in a line: Inhibition of P-gp in doxorubicin-resistant carbonic anhydrase knockout human HT-29 cells overexpressing P-gp assessed as Vmax at 1 uM in presence of 0 to 100 uM doxorubicin […]. The series is classed as cell-based. Conditions: ht-29, 1 µM. In outline: as §3
Series [12] has the same target. As to the kind of experiment: Inhibition of P-gp in doxorubicin-resistant carbonic anhydrase knockout human HT-29 cells overexpressing P-gp assessed as Vmax at 3 uM in presence of 0 to 100 uM doxorubicin […]. Conditions: ht-29, 3 µM. The series is classed as cell-based. A digest of the protocol: as §3
For series [13] the target is unchanged. The experiment in a line: Inhibition of P-gp in human A549 cells overexpressing P-gp assessed as Vmax at 1 uM in presence of 0 to 100 uM doxorubicin […]. The class given is cell-based. To be noted: a549, 1 µM. A digest of the protocol: as §3
The target is the same in series [14]. The experiment in a line: Inhibition of P-gp in human A549 cells overexpressing P-gp assessed as Vmax at 3 uM in presence of 0 to 100 uM doxorubicin […]. The class given is cell-based. Conditions: a549, 3 µM. In outline:
as §3

The target is the same in series [15]. As to the kind of experiment: Inhibition of P-gp in doxorubicin-resistant human A549 cells overexpressing P-gp assessed as Vmax at 1 uM in presence of 0 to 100 uM doxorubicin […]. The series is classed as cell-based. To be noted: a549, 1 µM. A digest of the protocol:
as §3

The target is the same in series [16]. The experiment in a line: Inhibition of P-gp in doxorubicin-resistant human A549 cells overexpressing P-gp assessed as Vmax at 3 uM in presence of 0 to 100 uM doxorubicin […]. The class given is cell-based. To be noted: a549, 3 µM. In outline: as §3
Series [17] shares this target. The experiment in a line: Inhibition of P-gp in doxorubicin-resistant carbonic anhydrase knockout human A549 cells overexpressing P-gp assessed as Vmax at 1 uM in presence of 0 to 100 uM doxorubicin […]. Conditions: a549, 1 µM. The class given is cell-based. In outline:
as §3

Series [18] has the same target. As to the kind of experiment: Inhibition of P-gp in doxorubicin-resistant carbonic anhydrase knockout human A549 cells overexpressing P-gp assessed as Vmax at 3 uM in presence of 0 to 100 uM doxorubicin […]. To be noted: a549, 3 µM. The series is classed as cell-based. In outline:
as §3

T1 sequence (P08183 whole entry): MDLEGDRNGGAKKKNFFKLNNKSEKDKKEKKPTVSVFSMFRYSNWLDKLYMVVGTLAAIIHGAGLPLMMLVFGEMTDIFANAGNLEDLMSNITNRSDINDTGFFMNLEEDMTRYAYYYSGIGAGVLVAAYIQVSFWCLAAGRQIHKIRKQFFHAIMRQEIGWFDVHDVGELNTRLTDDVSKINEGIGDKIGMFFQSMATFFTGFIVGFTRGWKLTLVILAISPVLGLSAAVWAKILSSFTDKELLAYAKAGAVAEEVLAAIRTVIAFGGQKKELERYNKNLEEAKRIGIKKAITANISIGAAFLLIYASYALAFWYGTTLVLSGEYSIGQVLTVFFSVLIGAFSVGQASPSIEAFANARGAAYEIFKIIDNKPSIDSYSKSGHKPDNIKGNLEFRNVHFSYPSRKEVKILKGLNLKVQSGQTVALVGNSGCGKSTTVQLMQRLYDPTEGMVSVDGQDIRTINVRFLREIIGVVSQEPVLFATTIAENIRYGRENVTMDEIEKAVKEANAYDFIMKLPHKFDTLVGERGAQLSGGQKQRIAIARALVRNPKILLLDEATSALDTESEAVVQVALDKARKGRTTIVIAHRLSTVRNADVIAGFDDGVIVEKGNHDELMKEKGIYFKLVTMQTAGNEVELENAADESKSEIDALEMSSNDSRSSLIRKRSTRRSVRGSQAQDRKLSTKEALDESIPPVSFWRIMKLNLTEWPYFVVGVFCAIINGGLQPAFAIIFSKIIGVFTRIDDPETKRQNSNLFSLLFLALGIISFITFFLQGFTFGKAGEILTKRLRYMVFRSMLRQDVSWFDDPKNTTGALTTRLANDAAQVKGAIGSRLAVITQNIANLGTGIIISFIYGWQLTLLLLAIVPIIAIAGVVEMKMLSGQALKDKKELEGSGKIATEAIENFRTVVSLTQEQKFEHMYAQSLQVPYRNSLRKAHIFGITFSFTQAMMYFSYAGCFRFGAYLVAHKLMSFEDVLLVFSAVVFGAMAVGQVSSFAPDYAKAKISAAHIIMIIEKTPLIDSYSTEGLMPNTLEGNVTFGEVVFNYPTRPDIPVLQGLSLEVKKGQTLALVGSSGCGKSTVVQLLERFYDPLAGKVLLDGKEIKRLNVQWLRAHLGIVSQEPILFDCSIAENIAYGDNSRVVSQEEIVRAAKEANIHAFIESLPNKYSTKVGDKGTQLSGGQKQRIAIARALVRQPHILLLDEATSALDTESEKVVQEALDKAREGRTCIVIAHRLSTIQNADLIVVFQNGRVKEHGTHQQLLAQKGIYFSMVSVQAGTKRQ

Regarding `COc1cc(C(=O)OCCCCCN(CCCOC(=O)c2cc(OC)c(OC)c(OC)c2)CCCOc2ccc3ccc(=O)oc3c2)cc(OC)c1OC`, the Stability result in series [1] and in [2] was “Stable” throughout. Further, the “inhibition (INH)” value in series [3], in series [4], in series [5] and in [6] was “Active” in each case. Also, the Vmax – broadly, the rate approached at saturating substrate – in series [7] worked out at 3.29 µmol/min; in series [8], 3.12 µmol/min; in [9] it was 5.3 µmol/min; in series [10], 3.21 µmol/min; in series [11] it was 4.3 µmol/min; in series [12], 3.22 µmol/min. Further, the Vmax came to 2.36 µmol/min in [13]; 2.35 µmol/min in series [14]; 5.1 µmol/min in series [15]; 3.98 µmol/min in [16]; 3.75 µmol/min in series [17]; 2.74 µmol/min in series [18].
